Measurements taken from paper PMC3287054 (Bioorganic & medicinal chemistry letters, 2011).
In brackets after ≈: the same amount, converted by molar mass.

Assays:
[1] = system: C. albicans clinical isolate CaCi-2; assay: CaCi-2 growth inhibition in the presence of fluconazole; type: cell-based, Candida albicans
Summary of the method: (§1)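 Candida albicans clinical isolates were incubated with test compound and a fixed 8 μg/mL fluconazole at 37 °C for 48 h. Growth inhibition was read by Alamar blue fluorometry. Values are the average of at least three runs.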

[2] = Aqueous; type: physicochemical; conditions: aqueous / PBS solution, in words
[3] = system: murine 3T3 fibroblasts; assay: Mammalian fibroblast toxicity counterscreen; type: cell-based
[4] = system: calcineurin-dependent signaling pathway; assay: Yeast reporter assay, calcineurin-dependent signaling; type: cell-based; conditions: Saccharomyces cerevisiae, read-out: IC50 calcineurin-dependent signaling pathway
[5] = system: C. albicans clinical isolate CaCi-8; assay: CaCi-8 growth inhibition in the presence of fluconazole; type: cell-based, Candida albicans; conditions: at approximately 1 μM, with fluconazole
Summary of the method: as §1

[6] = system: CaCi-2; assay: CaCi-2 growth inhibition in the absence of fluconazole; type: cell-based, Candida albicans
[7] = system: Hsp90-dependent signaling pathway; assay: Yeast reporter assay, Hsp90-dependent signaling; type: cell-based; conditions: Saccharomyces cerevisiae, read-out: IC50 Hsp90-dependent signaling pathway
[8] = system: CaCi-2; assay: Fluconazole MIC determination, CaCi-2; type: cell-based; conditions: Candida albicans, read-out: MIC for CaCi-2
[9] = system: CaCi-8; assay: Fluconazole MIC determination, CaCi-8; type: cell-based; conditions: Candida albicans, read-out: MIC for CaCi-8

Question: Which inhibition at 10 µM ([1]; Candida albicans, read-out: Growth inhibition (control)) does the source give for COC1=C2C[C@@H](C)C[C@H](OC)[C@H](O)[C@@H](C)/C=C(\C)[C@H](OC(N)=O)[C@@H](OC)/C=C\C=C(/C)C(=O)NC(=CC1=O)C2=O [Geldanamycin] here?
Answer: Its inhibition at 10 µM is 100%.

Question: Which Solubility [2] does the source give for O=C(c1ccc(Cl)cc1)N1CCN(c2ccnc3cc(Cl)ccc23)CC1 [Compound 1] here?
Answer: The Solubility was “poor aqueous solubility”.

Question: And the “Concentration up to which murine 3T3 fibroblasts showed no response” value [3]?
Answer: The value was over 26 µM.

Question: What about the IC50 [4] of the same compound?
Answer: The IC50 was over 26 µM.

Question: And the “Growth inhibition of CaCi-8” value [5]?
Answer: The value was 97–100%.

Question: What about the “Effect on CaCi-2 in the absence of fluconazole” value [6] of the same compound?
Answer: The value was “no discernible effect”.

Question: And the IC50 [7]?
Answer: Its IC50 is over 26 µM.

Question: What about the “Growth inhibition of CaCi-2” value ([1]; at approximately 1 μM, with fluconazole) of the same compound?
Answer: The value was 97–100%.

Question: With OC(Cn1cncn1)(Cn1cncn1)c1ccc(F)cc1F [fluconazole] as the compound, how does the MIC [8] read?
Answer: Its MIC is 2 µg/mL (≈ 6.53 µM).

Question: What about the MIC [9] of the same compound?
Answer: Its MIC is 8 µg/mL (≈ 26.1 µM).

Question: What about the inhibition at 8 µg/mL ([1]; Candida albicans, read-out: Baseline growth inhibition in CaCi-2) of the same compound?
Answer: The inhibition at 8 µg/mL was 60 to 80%.
